KDM4C inh: KDM4C (human) demethylase inhibition; GST-KDM4C 2-372, H3K9me3 peptide, LANCE TR-FRET; Q9H3R0; inhibition, % at 12.5 µM; 96,000 compounds, 0.15% hits;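 active means mean replicate inhibition above about 25%, with at least 55% of replicates also reaching it, limit read from the data, passing the limit was not always enough; inconclusive means only one of those two conditions met; inactive means neither condition met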
Target sequence (Q9H3R0 2-372 limits assumed): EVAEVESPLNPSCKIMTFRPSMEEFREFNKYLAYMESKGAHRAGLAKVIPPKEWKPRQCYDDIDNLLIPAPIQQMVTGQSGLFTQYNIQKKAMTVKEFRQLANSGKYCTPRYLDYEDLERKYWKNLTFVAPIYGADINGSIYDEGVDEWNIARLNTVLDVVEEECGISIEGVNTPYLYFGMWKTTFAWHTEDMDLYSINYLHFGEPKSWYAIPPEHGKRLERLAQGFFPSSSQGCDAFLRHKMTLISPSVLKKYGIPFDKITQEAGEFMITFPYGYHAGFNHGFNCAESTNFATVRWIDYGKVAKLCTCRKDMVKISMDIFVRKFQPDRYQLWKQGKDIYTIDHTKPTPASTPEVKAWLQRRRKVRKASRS
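Material: GST-tagged GASC-1 (JMJD2C) catalytic fragment, aa 2-372 / Quantity: enzyme final amount 10 nM / Medium: HEPES buffer, pH 7.5, plus ascorbate / Doses: one test concentration per compound / Incubation: 30 min reaction, 60 min detection, RT / Measured by: LANCE TR-FRET / Read-out: inhibition from TR-FRET ratio decrease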
IDH1 R132H inh: blocks human IDH1 R132H reductase activity | 70,000 compounds, 0.18% hits | inhibition, % at 10 µM | O75874 | diaphorase/resazurin fluorescence, 60 min | AID 624101; in the data active means inhibition above about 34%; inconclusive means no clear call, values can overlap the other calls; inactive means below about 11%;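 further: 0% = DMSO and 100% = no enzyme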
T cruzi growth-1: T. cruzi proliferation inhibition | T. cruzi beta-gal in NIH3T3, GalScreen luminescence, 90 h | inhibition, % at 8.34 µM | 77,000 compounds, 5.9% hits | AID 624255;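 active means mean inhibition above about 93%, with at least 55% of replicates each passing it, limit read from the data, passing the limit was not always enough; inconclusive means only one of those two conditions holds; inactive means neither condition holds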
Pf Dd2 growth: inhibitors of Plasmodium falciparum Dd2 growth | AID 1159554 | 94,000 compounds, 2.3% hits | P. falciparum Dd2 growth, SYBR Green, 72 h; hits give low values | activity change, % at 10 µM; in the data active means activity change below about -80%; inconclusive means no clear call, values can overlap the other calls
T cruzi growth-2: blocks T. cruzi growth in NIH3T3 host cells; shares compounds with T cruzi growth-1; T. cruzi beta-gal in NIH3T3, GalScreen luminescence, 90 h; inhibition, % at 8.35 µM; 5,600 compounds, 72% hits; AID 651739;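 active means mean replicate inhibition above about 95% and at least 55% of replicates individually reaching it, limit read from the data; inconclusive means only one of the two criteria is met; inactive means neither criterion is met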
T cruzi growth-3: Trypanosoma cruzi proliferation inhibition; shares compounds with T cruzi growth-1; T. cruzi beta-gal in NIH3T3, GalScreen luminescence, 90 h; inhibition, % at 2.09 µM; 5,600 compounds, 21% hits; AID 651740;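 active means mean inhibition above about 95%, with at least 55% of replicates also reaching it, limit read from the data; inconclusive means meets just one of the two conditions; inactive means meets neither condition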;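 further: plate controls were neutral control median for no effect and positive control median for full effect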
3T3 cytotox: NIH/3T3 (mouse) viability loss | shares compounds with T cruzi growth-1 | NIH/3T3 viability, CellTiter-Glo ATP luminescence, 90 h | cytotoxicity (signal decrease), % at 8.35 µM | 5,600 compounds, 14% hits | AID 651742;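 active means mean signal decrease across replicates above about 35% based on untreated-well scatter, with enough replicates individually passing, limit read from the data; inconclusive means no rule stated though some were filed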;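 further: 0% = median of neutral control wells and 100% = median of positive control wells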
3T3 cytotox 2: cytotoxicity in mouse NIH/3T3 fibroblasts. shares compounds with T cruzi growth-1. NIH/3T3 viability, CellTiter-Glo ATP luminescence, 90 h. inhibition, % at 24.9 µM. 5,600 compounds, 56% hits;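 active means mean loss of cell viability signal at or above a set limit, and enough replicates individually reaching it; inconclusive means meets only the mean limit or only the replicate share; inactive means meets neither condition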;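 further: 0% = median of neutral control wells and 100% = median of positive control wells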
An asterisk follows results filed as active; ? = inconclusive; · = no result shown. Sampled rows, rich in hits. Any-hit rate of the full collection: about 5.9%.

SMILES	KDM4C inh	IDH1 R132H inh	T cruzi growth-1	Pf Dd2 growth	T cruzi growth-2	T cruzi growth-3	3T3 cytotox	3T3 cytotox 2
Cc1ccccc1-c1ccc([C@@H]2[C@H]3CN(C(=O)Nc4ccc(F)cc4)CCCCN3[C@H]2CO)cc1	-1	·	107*	11	90	105*	?	106*
Cn1c(SCC(=O)Nc2ccccc2)nc2sc3c(c2c1=O)CCC3	·	0	·	·	·	·	·	·
C[C@H](NC(=O)C[C@H]1C=C[C@H](NC(=O)C2CCOCC2)[C@H](CO)O1)c1ccccc1	0	0	98*	2	-13	-77	-3	-14
C[C@H](CO)N1C[C@H](C)[C@@H](CN(C)S(=O)(=O)c2cccc(F)c2)Oc2ncc(C#CC3CCCC3)cc2C1=O	2	-4	119*	-72	104*	88	6	98*
N#C[C@H]1[C@@H](c2ccccc2-c2ccc(F)cc2)[C@@H](CO)N1C(=O)NC1CCCCC1	-2	·	·	61	·	·	·	·
CCOC(=O)Cn1c(=O)c2cnc3c(c(C)nn3C)c2n1C	·	-1	·	·	·	·	·	·
CC(C)NC(=O)N(C)C[C@H]1Oc2cc(-c3ccncc3)ccc2S(=O)(=O)N([C@H](C)CO)C[C@H]1C	-2	6	109*	0	68	28	4	32*
CC1(C)CC(=O)C2=C(C1)Nc1ccccc1N(C(=S)NCc1ccco1)C2c1cccnc1 (configuration not stated)	·	5	·	·	·	·	·	·
COc1ccccc1C#Cc1ccc([C@@H]2[C@H](C#N)N(C(=O)C3CCC3)[C@H]2CO)cc1	4	·	?	-52	103*	111*	31	28*
C[C@@H]1CN([C@@H](C)CO)S(=O)(=O)c2ccc(-c3cccc(F)c3)cc2O[C@H]1CN(C)C	0	0	-34	·	·	·	·	·
COc1ccc(-c2ccc3c(c2)[C@@H]2[C@@H](CCN2C(=O)Cc2cccnc2)[C@@H](CO)N3C)cc1	2	·	81	0	·	·	·	·
C[C@@H]1O[C@@H](O[C@H]2[C@@H]3C=CO[C@@H](O[C@@H]4O[C@H](CO)[C@@H](O)[C@H](O)[C@H]4O)[C@@H]3[C@@]3(CO)O[C@@H]23)[C@H](O)[C@H](OC(=O)/C=C/c2ccc(O)cc2)[C@H]1O	·	1	·	·	·	·	·	·
COc1ccc(S(=O)(=O)N(C)C[C@@H]2Oc3c(NC(=O)Nc4ccccc4)cccc3C(=O)N([C@@H](C)CO)C[C@H]2C)cc1	-2	·	·	·	·	·	·	·
C[C@@H]1CN([C@H](C)CO)S(=O)(=O)c2ccc(C#Cc3cccnc3)cc2O[C@@H]1CN(C)C(=O)Nc1ccc2c(c1)OCO2	0	0	?	-63	77	62	18	40*
O=C(CCc1ccc(O)cc1)CC(CCc1ccc(O)cc1)O[C@@H]1OC[C@@H](O)[C@H](O)[C@H]1O (some centres not stated)	·	0	·	·	·	·	·	·
CCCNC(=O)[C@H]1[C@H](CO)[C@H]2Cn3c(ccc(C4=CCCC4)c3=O)[C@@H]1N2C(C)=O	5	·	-4	5	·	·	·	·
O=C(NC[C@H]1[C@H](c2ccccc2)[C@@H](CO)N1C(=O)C1CC1)NC1CCCC1	-1	·	117*	-63	63	20	-2	5
CC=Cc1ccc2n(c1=O)C[C@@H]1[C@@H](CO)[C@H](C(=O)N3CCc4ccccc4C3)N(C(=O)C3CC3)[C@H]21 (mixture of isomers)	0	·	107*	·	69	7	2	12
CCn1c(SCC(=O)Nc2ccccc2F)nnc1-c1ccccc1F	·	0	·	·	·	·	·	·
C[C@@H]1CN([C@H](C)CO)C(=O)c2cccc(NC(=O)Nc3cccc4ccccc34)c2O[C@@H]1CN(C)C(=O)NC1CCCCC1	-2	-4	54	-77	·	·	·	·
O=C(c1ccc(F)cc1)N1CCCCN2[C@H](CO)[C@@H](c3ccc(/C=C/c4ccccc4)cc3)[C@H]2C1	1	·	108*	-23	103*	78	21	104*
C[C@@H]1CN([C@H](C)CO)S(=O)(=O)c2ccc(C#CCN(C)C)cc2O[C@H]1CN(C)Cc1ccccn1	4	1	?	-52	97*	74	17	26*
O=C(COc1ccc2c(-c3ccccc3)cc(=O)oc2c1)c1ccccc1	·	0	·	·	·	·	·	·
O=C(Nc1ccc(-c2ccccc2)cc1)[C@H]1[C@H](CO)[C@H]2Cn3c(cccc3=O)[C@H]2N1CC1CCCCC1	-1	·	?	-18	85	110*	20	107*
O=C(Nc1nccs1)[C@@H]1[C@@H](CO)[C@@H]2Cn3c(cccc3=O)[C@@H]2N1C(=O)C1CCC1	1	·	101*	13	1	-13	3	1
SMILES	KDM4C inh	IDH1 R132H inh	T cruzi growth-1	Pf Dd2 growth	T cruzi growth-2	T cruzi growth-3	3T3 cytotox	3T3 cytotox 2
Cc1noc(C)c1S(=O)(=O)Nc1ccc2c(c1)C(=O)N([C@@H](C)CO)C[C@H](C)[C@@H](CN(C)Cc1ccc(C(F)(F)F)cc1)OCCCC[C@H](C)O2	-1	·	103*	-8	104*	74	-5	104*
CC(C)NC(=O)Nc1cccc2c1O[C@@H](CN(C)Cc1ccc(C(=O)Nc3ccccc3N)cc1)[C@@H](C)CN([C@@H](C)CO)C2=O	1	0	·	-20	·	·	·	·
CC(C)CC#Cc1cnc2c(c1)C(=O)N([C@H](C)CO)C[C@@H](C)[C@@H](CN(C)Cc1ccccc1F)O2	-3	-1	58	-10	·	·	·	·
O=C(C1CCCC1)N1CCCCN2[C@H](C1)[C@H](c1ccc(C#CC3CC3)cc1)[C@@H]2CO	·	·	114*	12	99*	53	8	21
C[C@@H]1CCCCO[C@@H](CN(C)C(=O)Nc2cccc3ccccc23)[C@H](C)CN([C@@H](C)CO)C(=O)c2cc(NS(=O)(=O)c3cccs3)ccc2O1	-2	-1	101*	-46	107*	41	6	-20
C[C@H](CO)N1C[C@H](C)[C@H](CN(C)S(=O)(=O)c2ccccc2)Oc2ncc(C#Cc3cccc(F)c3)cc2C1=O	-3	1	50	-31	·	·	·	·
CNC[C@H]1OCc2cnnn2CCCC(=O)N([C@@H](C)CO)C[C@H]1C	-2	·	120*	1	29	60	11	1
O=C(O)[C@@H]1[C@@H](CO)[C@@H]2Cn3c(ccc(/C=C/c4ccccc4)c3=O)[C@@H]2N1Cc1ccc2c(c1)OCO2	2	·	102*	·	50	0	17	101*
COc1ccc(OCC(O)Cn2cnc3ccccc32)cc1 (configuration not stated)	·	1	·	·	·	·	·	·
COc1ccc(CN(C)C[C@H]2OCCCC[C@H](C)Oc3ccc(NS(=O)(=O)c4ccc(Cl)cc4)cc3C(=O)N([C@H](C)CO)C[C@H]2C)cc1	0	0	94	?	·	·	·	·
CCCNC(=O)N(C)C[C@@H]1Oc2cc(-c3ccncc3)ccc2S(=O)(=O)N([C@@H](C)CO)C[C@H]1C	1	1	111*	38	97*	85	2	10
C[C@H](O)C#Cc1ccc([C@@H]2[C@@H](CO)N3CCCCN(C(=O)c4ccc5c(c4)OCO5)C[C@@H]23)cc1	11	·	97*	4	105*	32	31	44*

Source: PubChem (Broad Institute)
